Measurements published in ChEMBL document CHEMBL1132659, “Novel 2-phenylimidazo[1,2-a]pyridine derivatives as potent and selective ligands for peripheral benzodiazepine receptors: synthesis, binding affinity, and in vivo studies” (J Med Chem, 1999).

Columns and labels:
[1] = target: T1, GABA-A receptor; alpha-1/beta-2/gamma-2 (Homo sapiens) (UniProt P14867+P47870+P18507); assay: Modulatory activity against human GABA-A receptor alpha-1-beta-2-gamma-2 subunits expressed in Xenopus laevis Oocytes at 50 uM; type: cell-based
Procedure, shortened: (§1)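 Xenopus stage V–VI oocytes, defolliculated with collagenase, nuclear-injected with α1, β2, γ2 cDNAs and cultured at 19 °C. Two-electrode voltage clamp at -70 mV began about 24 h later, under MBS perfusion at room temperature. Drug applied for 20 s; value is percent change of the current evoked by GABA EC20 (2-10 μM). Means from 6–14 oocytes ± SEM.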

Translocator protein [2] = target: T2, Translocator protein (Rattus norvegicus, UniProt P16257); assay: Displacement of [3H]-PK 11195 from peripheral-type benzodiazepine receptor of rat ovary membranes; type: cell membranes, Female gonad, Membrane
T2 sequence (P16257 whole entry, looked up): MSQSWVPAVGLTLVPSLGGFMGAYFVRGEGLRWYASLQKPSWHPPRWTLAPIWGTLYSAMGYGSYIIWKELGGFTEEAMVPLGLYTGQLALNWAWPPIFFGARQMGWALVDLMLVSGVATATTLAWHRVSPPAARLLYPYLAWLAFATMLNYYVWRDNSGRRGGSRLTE

[3] = target: T1, GABA-A receptor; alpha-1/beta-2/gamma-2 (Homo sapiens); assay: Modulatory activity against human GABA-A receptor alpha-1-beta-2-gamma-2 subunits expressed in Xenopus laevis Oocytes at 10 uM; type: cell-based; procedure, shortened: as §1
[4] = target: T1, GABA-A receptor; alpha-1/beta-2/gamma-2 (Homo sapiens); assay: Modulatory activity against human GABA-A receptor alpha-1-beta-2-gamma-2 subunits expressed in Xenopus laevis Oocytes at 100 uM; type: cell-based; procedure, shortened: as §1
Translocator protein [5] = target: T2, Translocator protein; assay: Displacement of [3H]-PK 11195 from peripheral-type benzodiazepine receptor of rat cerebral cortex membranes; type: cell membranes, Membrane
[6] = target: GABA-A receptor; anion channel; assay: Affinity benzodiazepine receptor as ability to displace [3H]flunitrazepam from binding to membrane preparations from rat cerebral cortex.; type: tissue-based
Procedure, shortened: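 Rat cerebral cortex homogenised in ice-cold 50 mM Tris-HCl pH 7.4, centrifuged twice at 20000g and resuspended; 0.4-0.5 mg protein incubated with 0.5 nM [3H]flunitrazepam for 60 min at 0 °C. Filtration, then scintillation counting. Nonspecific binding defined with 5 μM diazepam. pIC50 from means of 3 experiments run in duplicate.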

SMILES | Activity [1] | IC50 (Translocator protein [2]) | Activity [3] | Activity [4] | IC50 (Translocator protein [5]) | pIC50 [6]
CCCN(CCC)C(=O)Cc1c(-c2ccccc2)nc2ccc(C(=O)OC)cn12 | 11.4 | 26.9 nM | 17.1 | 11.6 | 16.6 nM | 4.92
CCCN(CCC)C(=O)Cc1c(-c2ccc(Cl)cc2)nc2ccccn12 | – | 33.1 nM | – | – | 10 nM | 7.19
CCCN(CCC)C(=O)Cc1c(-c2ccc(Cl)cc2)nc2c(C)cccn12 | < -38.7 | 2.82 nM | -9.6 | < -44.3 | 1.41 nM | 2.4
CCCN(CCC)C(=O)Cc1c(-c2ccccc2)nc2c([N+](=O)[O-])cccn12 | – | 120 nM | – | – | 85.1 nM | 4.8
CCCCCCN(CCCCCC)C(=O)Cc1c(-c2ccc(Cl)cc2)nc2ccccn12 | – | 178 nM | – | – | 182 nM | 3.83
CCCNC(=O)Cc1c(-c2ccccc2)nc2ccccn12 | – | 2000 nM | – | – | 2000 nM | 6.09
CCCN(CCC)C(=O)Cc1c(-c2ccccc2)nc2c(NC(C)=O)cccn12 | – | 447 nM | – | – | 257 nM | 4.96
CCCCN(CCCC)C(=O)Cc1c(-c2ccccc2)nc2ccccn12 | < 44.6 | 22.9 nM | 17.4 | < 58.2 | 17 nM | 6.3
CCCN(CCC)C(=O)Cc1c(-c2ccc(Cl)cc2)nc2c(Br)cc(Br)cn12 | – | 1.58 nM | – | – | 0.794 nM | 5
CCCN(CCC)C(=O)Cc1c(-c2ccccc2)nc2ccc(C(N)=O)cn12 | – | 302 nM | – | – | 457 nM | 5.58
CCCCN(CCCC)C(=O)Cc1c(-c2ccc(Cl)cc2)nc2ccccn12 | < 35 | 10.5 nM | < 23.2 | < 23.9 | 5.89 nM | 7.04
CCCN(CCC)C(=O)Cc1c(-c2ccc(Cl)cc2)nc2c(NC)cccn12 | – | 7.94 nM | – | – | 3.72 nM | 4
CCCN(CCC)C(=O)Cc1c(-c2ccc(Cl)cc2)nc2c(Cl)cc(C(F)(F)F)cn12 | – | 2.82 nM | – | – | 1.82 nM | 5
CCCN(CCC)C(=O)Cc1c(-c2ccccc2)nc2c(C)cccn12 | – | 41.7 nM | – | – | 20 nM | 4.85
CCCN(CCC)C(=O)Cc1c(-c2ccc(Cl)cc2)nc2c(Cl)cccn12 | -6.1 | 7.41 nM | 4.5 | -15.2 | 4.27 nM | 2.4
CCCCCCN(CCCCCC)C(=O)Cc1c(-c2ccccc2)nc2ccccn12 | – | 13.2 nM | – | – | 19.1 nM | 3.93

SMILES | Activity [1] | IC50 (Translocator protein [2]) | Activity [3] | Activity [4] | IC50 (Translocator protein [5]) | pIC50 [6]
CCCN(CCC)C(=O)Cc1c(-c2ccccc2)nc2ccc([N+](=O)[O-])cn12 | – | 7.76 nM | – | – | 7.59 nM | 5.47
CCCN(CCC)C(=O)Cc1c(-c2ccccc2)nc2c(C)cc(Br)cn12 | – | 2.63 nM | – | – | 1.62 nM | 4.27
CCCNC(=O)Cc1c(-c2ccc(Cl)cc2)nc2ccccn12 | – | 1620 nM | – | – | 589 nM | 6.93
CCCN(CCC)C(=O)Cc1c(-c2ccc(Cl)cc2)nc2c(N)cccn12 | – | 4.57 nM | – | – | 6.31 nM | 5.07
CCCN(CCC)C(=O)Cc1c(-c2ccc(Cl)cc2)nc2c([N+](=O)[O-])cccn12 | – | 8.71 nM | – | – | 5.75 nM | 5
CCCN(CCC)C(=O)Cc1c(-c2ccc(Cl)cc2)nc2c(Cl)cc(Cl)cn12 [ALPDEM] | – | 2.63 nM | – | – | 1 nM | 2.4
CCN(CC)C(=O)Cc1c(-c2ccccc2)nc2ccccn12 | – | 525 nM | – | – | 437 nM | 5.68
CCCCNC(=O)Cc1c(-c2ccccc2)nc2c(Cl)cc(Cl)cn12 | – | 389 nM | – | – | 295 nM | 4
CCC(C)N(C)C(=O)c1cc2ccccc2c(-c2ccccc2Cl)n1 (configuration not stated) [PK-11195] | 4.3 | – | -16 | 91 | – | 4.67
CCCN(CCC)C(=O)Cc1c(-c2ccccc2)nc2ccccn12 | – | 95.5 nM | – | – | 100 nM | 6.28
CCCN(CCC)C(=O)Cc1c(-c2ccccc2)nc2c(Cl)cc(Cl)cn12 | – | 4.27 nM | – | – | 3.02 nM | 2.4
CCCN(CCC)C(=O)Cc1c(-c2ccccc2)nc2c(OC)cccn12 | – | 49 nM | – | – | 46.8 nM | 5.27
CCCN(CCC)C(=O)Cc1c(-c2ccc(Cl)cc2)nc2c(NC(C)=O)cccn12 | – | 33.1 nM | – | – | 10 nM | 4.09
CCCN(CCC)C(=O)Cc1c(-c2ccccc2)nc2c(Cl)cccn12 | – | 15.8 nM | – | – | 22.9 nM | 4.59
CCCN(CCC)C(=O)Cc1c(-c2ccccc2)nc2c(N)cccn12 | – | 5.75 nM | – | – | 4.27 nM | 5.27
CCCN(CCC)C(=O)Cc1c(-c2ccc(Cl)cc2)nc2c(OC)cccn12 | – | 20.9 nM | – | – | 16.6 nM | 4.19
